Experimental findings from ChEMBL document CHEMBL1932940, “Xanthohumol induces apoptosis in human malignant glioblastoma cells by increasing reactive oxygen species and activating MAPK pathways” (J Nat Prod, 2011) are described below.

SMILES strings stand for the structures. Calls of active or inactive are those of the source. The calls are words filed in the database; no cut-off is given here.

For data set [1], the system named is U-87MG ATCC. Description: Anticancer activity against human U87MG cells assessed as decrease in cell viability at 50 uM after 48 hrs by MTT assay. In kind it is functional, cell-based. The method in brief: (§1)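 Cells (T98G, U87-MG, NHA; 3 × 10^4 per well) plated, next day exposed to serial dilutions (1−50 μM) for 48 h at 37 °C, 5% CO2. MTT (5 mg/mL) added for 3 h; crystals solubilized in 50% DMF/20% SDS pH 4.5; OD at 620 nm. Viability = % of DMSO (0.1% final) controls. Means ± SEM, three experiments in triplicate.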
(Formazan colour is commonly taken as a measure of viable cells.)

Data set [2] deals with T98G. Nature of the data set: Induction of cell cycle arrest in human T98G cells assessed as accumulation at S phase at 1 to 20 uM after 48 hrs by flow cytometric analysis. In kind it is functional, cell-based. The method in brief: (§2)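 2 × 10^5 cells per dish exposed 48 h (1−20 μM per legend); harvested, fixed in cold 70% ethanol at −20 °C, stained with propidium iodide plus RNase A (100 U/mL) 30 min at room temperature; percentage in G1, S, G2/M by flow cytometry. Three experiments in triplicate.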
Background: A flow cytometer gives signals particle by particle.

For data set [3], the system named is T98G. Description: Anticancer activity against human T98G cells assessed as decrease in cell viability at 50 uM after 48 hrs by MTT assay. Type of data set: functional. The procedure, abridged:
as §1

For data set [4], the system named is T98G. Description: Induction of apoptosis in human T98G cells at 1 to 50 uM after 48 hrs by propidium iodide staining based flow cytometric analysis. In kind it is functional, cell-based. The procedure, abridged:
(§3)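 Cells treated 1−50 μM for 24 or 48 h, washed in PBS, resuspended in 0.1% sodium citrate, 0.1% Triton X-100, 50 μg/mL propidium iodide, 30 min at 4 °C in dark. Nuclei analyzed by flow cytometry, DNA on log scale, debris gated out; percent hypodiploid (sub-G1) nuclei reported. Three experiments in triplicate.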

Data set [5] relates to T98G. Nature of the data set: Induction of cell cycle arrest in human T98G cells assessed as accumulation at G2/M phase at 1 to 20 uM after 48 hrs by flow cytometric analysis. In kind it is functional, cell-based. The method in brief:
as §2

Data set [6] deals with U-87 MG. Nature of the data set: Induction of apoptosis in human U87MG cells at 1 to 50 uM after 48 hrs by propidium iodide staining based flow cytometric analysis. In kind it is functional, cell-based. The following applies: U-87MG ATCC. The method in brief:
as §3

The subject of data set [7] is U-87 MG. Description: Induction of cell cycle arrest in human U87MG cells assessed as accumulation at G0/G1 phase at 1 to 20 uM after 48 hrs by flow cytometric analysis. Type of data set: functional, cell-based. The following applies: U-87MG ATCC. The procedure, abridged:
as §2

Data set [8] relates to U-87 MG. Nature of the data set: Induction of cell cycle arrest in human U87MG cells assessed as accumulation at S phase at 1 to 20 uM after 48 hrs by flow cytometric analysis. Type of data set: functional, cell-based. Conditions: U-87MG ATCC. The method in brief: as §2
Data set [9] in a line: Cytotoxicity against normal human astrocytes assessed as decrease in cell viability after 48 hrs by MTT assay. In kind it is cell-based. Conditions: astrocyte. The procedure, abridged: as §1
Data set [10] concerns U-87 MG. Description: Induction of cell cycle arrest in human U87MG cells assessed as accumulation at G2/M phase at 1 to 20 uM after 48 hrs by flow cytometric analysis. In kind it is functional, cell-based. Conditions: U-87MG ATCC. The method in brief: as §2
The test system of data set [11] is T98G. Nature of the data set: Induction of cell cycle arrest in human T98G cells assessed as accumulation at G0/G1 phase at 1 to 20 uM after 48 hrs by flow cytometric analysis. Type of data set: functional, cell-based. The method in brief:
as §2

On to `CC(C)=CCC1C(=O)C(C(=O)CC(C)C)=C(O)C(O)(CC=C(C)C)C1=O` (stereo unspecified) [HUMULONE], for which the result in data set [1], in data set [2], in [3], in data set [4], in data set [5] and in data set [6] was inactive. The outcome in data set [7], in data set [8], in data set [10] and in [11] was inactive. Also, the Activity entry in data set [9] was “Non-toxic”.
